Test results: ChEMBL document CHEMBL1156119 (J Med Chem, 2009)
pEC50: −log10 of the molar value. The source made the active and inactive calls. The rule behind the calls is not given here.

Experiments:
SMB [1] = assay: Antiprion activity against Scrapie prion protein-mediated scrapie in mouse SMB cells assessed as remaining PrP-Sc level at 20 uM after 5 days by Bradford assay relative to control; type: cell-based
Method in brief: (§1)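 SMB scrapie-infected mouse cells, non-neuronal, in medium 199 with 10% newborn calf and 5% fetal calf serum, seeded at 3 × 10⁴ cells/well and attached for 24 h. Compound DMSO stocks were diluted via HBSS into medium and applied for 5 days. Lysates of ~30-40 μg protein/well were dot-blotted, digested with proteinase K at 75 μg mL⁻¹ (1 h, 37 °C) and denatured in 1.8 M guanidine thiocyanate. Read-out was %PrP^Sc versus DMSO-only control, in triplicate.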

SMB [2] = assay: Antiprion activity against Scrapie prion protein-mediated scrapie in mouse SMB cells assessed as remaining PrP-Sc level at 1 uM after 5 days by Bradford assay relative to control; type: cell-based
Method in brief: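 Compound DMSO stocks were diluted via HBSS into medium and applied for 5 days. Lysates of ~30-40 μg protein/well were dot-blotted, digested with proteinase K at 75 μg mL⁻¹ (1 h, 37 °C) and denatured in 1.8 M guanidine thiocyanate. Read-out was %PrP^Sc versus DMSO-only control, in triplicate.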

[3] = Antiprion activity against Scrapie prion protein-mediated scrapie in mouse SMB cells assessed as remaining PrP-Sc level after 5 days by Bradford assay; type: cell-based; conditions: 120 h
Method in brief: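 Same SMB dot-blot protocol with 5-day exposure. Compounds were rescreened over a range of concentrations to fit an EC₅₀ from dose-response curves. Each determination was run in triplicate, in at least two independent experiments. PrP^Sc was measured relative to an untreated DMSO-only control.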

SMB [4] = assay: Antiprion activity against Scrapie prion protein-mediated scrapie in mouse SMB cells assessed as remaining PrP-Sc level at 10 uM after 5 days by Bradford assay relative to control; type: cell-based; method in brief: as §1
[5] = target: Major prion protein (Homo sapiens) (UniProt P04156); assay: Binding affinity to human PrP up to 40 uM by surface plasmon resonance assay
[6] = target: Major prion protein (Mus musculus) (UniProt P04925); assay: Binding affinity to mouse PrP up to 40 uM by surface plasmon resonance assay
[7] = Cytotoxicity against mouse SMB cells at 20 uM after 5 days by MTT assay; type: cell-based; conditions: 120 h
Method in brief: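 SMB cells were seeded at 3 × 10⁴ cells/well and attached for 24 h. Compound was added from DMSO stock diluted through HBSS into the medium, and cells were exposed for 5 days. Viability was read by MTT assay following the standard reagent protocol.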

Major prion protein (Mus musculus), sequence (P04925 whole entry): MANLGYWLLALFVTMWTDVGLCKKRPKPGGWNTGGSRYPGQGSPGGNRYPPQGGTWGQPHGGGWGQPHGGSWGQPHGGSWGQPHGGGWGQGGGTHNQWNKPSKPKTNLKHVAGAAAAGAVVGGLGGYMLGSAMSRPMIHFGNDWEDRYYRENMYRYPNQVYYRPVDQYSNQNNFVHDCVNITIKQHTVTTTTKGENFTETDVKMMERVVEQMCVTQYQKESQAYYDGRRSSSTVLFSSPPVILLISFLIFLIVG

SMILES	Remaining PrP-Sc level (SMB [1])	pEC50 [3]	further results
Cn1cc(C(=O)C(=O)Nc2cccc3ccccc23)c2ccccc21	121%		
O=C(Nc1cccc2ccccc12)C(=O)c1c[nH]c2ccccc12	135%		
O=C(NC1CCCCC1)C(=O)c1c[nH]c2ccccc12	83.1%		
CCOc1ccc(CNC(=O)C(=O)c2c[nH]c3ccccc23)cc1		7.22	Activity (SMB [2]): 6.5%
CN(C)c1ccc(NC(=O)C(=O)c2c[nH]c3ccccc23)cc1		7.59	Activity (SMB [2]): 7.2%
COc1cc(NC(=O)C(=O)c2c[nH]c3ccccc23)cc(OC)c1OC	143%		
COc1cc(NC(=O)C(=O)c2c[nH]c3ccccc23)cc(OC)c1	75.4%		
O=C(Nc1ccc(Cl)cc1)C(=O)c1c[nH]c2ccccc12		7.19	Activity (SMB [2]): 5.9%
Cc1[nH]c2ccccc2c1C(=O)C(=O)N1CCOCC1	81.9%		
CC(=O)c1cccc(NC(=O)C(=O)c2cn(C)c3ccccc23)c1	157%		
O=C(C(=O)N1CCCCC1)c1c[nH]c2ccccc12	112%		
O=C(Nc1ccc(-c2cnco2)cc1)C(=O)c1c[nH]c2ccccc12		7.72	Activity (SMB [2]): 16.8%
Cn1cc(C(=O)C(=O)NCc2cccnc2)c2ccccc21			Remaining PrP-Sc level (SMB [4]): 117%
COc1cccc(CNC(=O)C(=O)c2c[nH]c3ccccc23)c1	104%		
CCc1cccc(NC(=O)C(=O)c2c(C)[nH]c3ccccc23)c1	78.8%		
CC(=O)c1cccc(NC(=O)C(=O)c2c[nH]c3ccccc23)c1			Remaining PrP-Sc level (SMB [4]): 98.8%
O=C(Nc1cccc(CO)c1)C(=O)c1c[nH]c2ccccc12		4.83	Remaining PrP-Sc level (SMB [4]): 17.6%
O=C(Nc1cnc2ccccc2c1)C(=O)c1c[nH]c2ccccc12		6.77	Activity (SMB [2]): 41.3%; Activity [5]: inactive; Activity [6]: inactive
Cn1cc(C(=O)C(=O)Nc2ccc(O)cc2)c2ccccc21		5.42	Remaining PrP-Sc level (SMB [4]): 47.3%
CCCCNC(=O)C(=O)c1cn(C)c2ccccc12	124%		
COc1cccc(NC(=O)C(=O)c2cn(C)c3ccccc23)c1	61.8%	5.33	
Cn1cc(C(=O)C(=O)Nc2cccc(CO)c2)c2ccccc21	137%		

SMILES	Remaining PrP-Sc level (SMB [1])	pEC50 [3]	further results
Cn1cc(C(=O)C(=O)NCc2ccco2)c2ccccc21	109%		
Cc1[nH]c2ccccc2c1C(=O)C(=O)NC1CCCCC1	102%		Activity [7]: Toxic
O=C(C(=O)N1CCOCC1)c1c[nH]c2ccccc12	80.3%		
Cc1ccc(NC(=O)C(=O)c2c[nH]c3ccccc23)cc1		6.89	Activity (SMB [2]): 4.1%
CSc1ccc(CNC(=O)C(=O)c2c[nH]c3ccccc23)cc1		7.40	Activity (SMB [2]): 5.6%
COc1ccccc1NC(=O)C(=O)c1c[nH]c2ccccc12			Activity [7]: Toxic; Remaining PrP-Sc level (SMB [4]): 140%
Cc1[nH]c2ccccc2c1C(=O)C(=O)Nc1cccc2c(O)cccc12			Activity [7]: Toxic
COc1ccc(NC(=O)C(=O)c2c(C)[nH]c3ccccc23)cc1	72.4%		
CCCCNC(=O)C(=O)c1c[nH]c2ccccc12	80.8%		
Cn1cc(C(=O)C(=O)Nc2cnc3ccccc3c2)c2ccccc21	102%		Activity [7]: Toxic
O=C(Nc1ccc(OC(F)(F)F)cc1)C(=O)c1c[nH]c2ccccc12		6.42	Activity (SMB [2]): 6.7%
Cc1[nH]c2ccccc2c1C(=O)C(=O)NCc1ccco1	83%		Activity [7]: Toxic
Cn1cc(C(=O)C(=O)Nc2cccc(C#N)c2)c2ccccc21	91.2%		Activity [7]: Toxic
O=C(Nc1cccc(-c2cnco2)c1)C(=O)c1c[nH]c2ccccc12		6.28	Remaining PrP-Sc level (SMB [4]): 16.8%
COc1cc(NC(=O)C(=O)c2cn(C)c3ccccc23)ncn1			Remaining PrP-Sc level (SMB [4]): 86.4%
COc1ccc(CNC(=O)C(=O)c2c[nH]c3ccccc23)cc1OC		6.28	Activity (SMB [2]): 19.3%
Cn1cc(C(=O)C(=O)Nc2cccc(F)c2)c2ccccc21	11.6%		
Cn1cc(C(=O)C(=O)NCc2ccccc2)c2ccccc21			Remaining PrP-Sc level (SMB [4]): 148%
CCc1cccc(NC(=O)C(=O)c2cn(C)c3ccccc23)c1	132%		
COc1ccc(NC(=O)C(=O)c2c[nH]c3ccccc23)cn1		6.92	Activity (SMB [2]): 4.9%
Cn1cc(C(=O)C(=O)Nc2cccc(Oc3ccccc3)c2)c2ccccc21			Activity [7]: Toxic; Remaining PrP-Sc level (SMB [4]): 169%
Cc1[nH]c2ccccc2c1C(=O)C(=O)Nc1cccc(F)c1	64%		

SMILES	Remaining PrP-Sc level (SMB [1])	pEC50 [3]	further results
O=C(NCc1ccc(Oc2ccccc2)cc1)C(=O)c1c[nH]c2ccccc12		5.99	Remaining PrP-Sc level (SMB [4]): 17.5%
Cn1cc(C(=O)C(=O)N2CCCCC2)c2ccccc21			Activity [7]: Toxic; Remaining PrP-Sc level (SMB [4]): 131%
O=C(NCc1ccco1)C(=O)c1c[nH]c2ccccc12	95.2%		
O=C(Nc1ccc(-n2cccn2)cc1)C(=O)c1c[nH]c2ccccc12		9.00	Activity (SMB [2]): 7%
Cc1[nH]c2ccccc2c1C(=O)C(=O)NCc1cccnc1	73.7%		
O=C(Nc1ccc(F)cc1)C(=O)c1c[nH]c2ccccc12		7.19	Activity (SMB [2]): 10.3%
Cc1[nH]c2ccccc2c1C(=O)C(=O)Nc1cccc2ccccc12	96.3%		
O=C(Nc1cc(F)c(F)c(F)c1)C(=O)c1c[nH]c2ccccc12	62.5%		
Cc1[nH]c2ccccc2c1C(=O)C(=O)Nc1cccc(CO)c1	80.8%		
COc1ccc(CNC(=O)C(=O)c2c[nH]c3ccccc23)cc1	104%		
COc1cccc(NC(=O)C(=O)c2c(C)[nH]c3ccccc23)c1	133%		
O=C(Nc1ccc(F)c(F)c1)C(=O)c1c[nH]c2ccccc12		6.49	Activity (SMB [2]): 1.4%
O=C(Nc1ccc(C(F)(F)F)cc1)C(=O)c1c[nH]c2ccccc12		6.54	Activity (SMB [2]): 6.1%
O=C(Nc1ccc(-n2cccc2)cc1)C(=O)c1c[nH]c2ccccc12		8.22	Activity (SMB [2]): 17.1%
O=C(Nc1cccnc1)C(=O)c1c[nH]c2ccccc12		5.78	Remaining PrP-Sc level (SMB [4]): 8%
O=C(Nc1cccc2ccc(O)cc12)C(=O)c1c[nH]c2ccccc12	115%		
O=C(Nc1cccc(O)c1)C(=O)c1c[nH]c2ccccc12		6.09	Activity (SMB [2]): 52.4%
COc1cc(NC(=O)C(=O)c2c(C)[nH]c3ccccc23)ncn1	69.7%		
O=C(Nc1cccc(Oc2ccccc2)c1)C(=O)c1c[nH]c2ccccc12	98.3%		
N#Cc1cccc(NC(=O)C(=O)c2c[nH]c3ccccc23)c1	70.1%		
Cn1cc(C(=O)C(=O)N2CCOCC2)c2ccccc21	100%		
Cc1[nH]c2ccccc2c1C(=O)C(=O)Nc1cnc2ccccc2c1	87.6%		Activity [7]: Toxic

SMILES	Remaining PrP-Sc level (SMB [1])	pEC50 [3]	further results
CCc1cccc(NC(=O)C(=O)c2c[nH]c3ccccc23)c1		4.92	Remaining PrP-Sc level (SMB [4]): 37.9%
Cn1cc(C(=O)C(=O)Nc2ccccc2)c2ccccc21	81.4%	5.16	
COc1cc(NC(=O)C(=O)c2c[nH]c3ccccc23)ncn1		6.17	Activity (SMB [2]): 23%
COc1ccc(NC(=O)C(=O)c2cn(C)c3ccccc23)cc1		7.17	Activity (SMB [2]): 11.6%
Cc1ccccc1NC(=O)C(=O)c1c[nH]c2ccccc12	93.8%		
Cc1[nH]c2ccccc2c1C(=O)C(=O)Nc1cccc(Oc2ccccc2)c1			Remaining PrP-Sc level (SMB [4]): 103%
Cc1[nH]c2ccccc2c1C(=O)C(=O)Nc1ccc(O)cc1	83.1%		
Cn1cc(C(=O)C(=O)Nc2cccc3c(O)cccc23)c2ccccc21	114%		
O=C(NCc1cccnc1)C(=O)c1c[nH]c2ccccc12	107%		
Cc1[nH]c2ccccc2c1C(=O)C(=O)Nc1cccc(C#N)c1	78.5%		
CC(=O)c1cccc(NC(=O)C(=O)c2c(C)[nH]c3ccccc23)c1	84.4%		
Cc1cccc(NC(=O)C(=O)c2c[nH]c3ccccc23)c1		5.20	Remaining PrP-Sc level (SMB [4]): 21.7%
O=C(Nc1cccc2c(O)cccc12)C(=O)c1c[nH]c2ccccc12	101%		
Cc1[nH]c2ccccc2c1C(=O)C(=O)Nc1ccccc1			Remaining PrP-Sc level (SMB [4]): 41.6%
Cc1ccc(NC(=O)C(=O)c2c[nH]c3ccccc23)cc1C		5.92	Activity (SMB [2]): 48.7%
O=C(Nc1cccc(Cl)c1)C(=O)c1c[nH]c2ccccc12		5.82	Remaining PrP-Sc level (SMB [4]): 40%
C=CCNC(=O)C(=O)c1c[nH]c2ccccc12	158%		
Cc1csc(NC(=O)C(=O)c2c[nH]c3ccccc23)n1			Remaining PrP-Sc level (SMB [4]): 105%
O=C(Nc1ccccc1Cl)C(=O)c1c[nH]c2ccccc12	85.4%		
O=C(NCc1ccccc1)C(=O)c1c[nH]c2ccccc12	90%		
